Measured values taken from ChEMBL document CHEMBL1629439, “High-throughput identification of antibacterials against methicillin-resistant Staphylococcus aureus (MRSA) and the transglycosylase” (Bioorg Med Chem, 2010).
In brackets after ≈: the same amount, converted by molar mass.

Columns and labels:
[1] = tested on: Staphylococcus aureus; test: Antimicrobial activity against oxacillin- and methicillin-resistant Staphylococcus aureus isolate Sa-OXA-R2 after 18 to 24 hrs by alamar blue assay; type: functional
Procedure, shortened: (§1)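 Broth microdilution per NCCLS standard, Mueller-Hinton broth, 8-point twofold dilutions; exponentially growing cells at 5 10^5 cells/ml with compound, 18–24 h at 37 C; 20% Alamar blue added, fluorescence read; MIC90 taken as lowest concentration preventing at least 90% growth.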

[2] = tested on: Bacillus subtilis; test: Antimicrobial activity against Bacillus subtilis ATCC 23857 after 18 to 24 hrs by alamar blue assay; type: functional
Procedure, shortened: (§2)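 Broth microdilution per NCCLS in Mueller-Hinton broth, 8-point twofold dilutions, 384-well format. Exponential-phase cells at 5 × 10^5 cells/ml incubated with compound 18–24 h at 37 °C, then 20% Alamar blue added and fluorescence read. MIC90 taken as the lowest concentration preventing at least 90% bacterial growth.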

[3] = tested on: Escherichia coli; test: Antimicrobial activity against Escherichia coli ATCC […] after 18 to 24 hrs by alamar blue assay; type: functional; settings: Escherichia coli; read-out: MIC; procedure, shortened: as §2
[4] = tested on: Pseudomonas aeruginosa; test: Antimicrobial activity against Pseudomonas aeruginosa ATCC 25619 after 18 to 24 hrs by alamar blue assay; type: functional; settings: Pseudomonas aeruginosa, ATCC 25619; read-out: MIC; procedure, shortened: as §2
[5] = tested on: Acinetobacter baumannii; test: Antimicrobial activity against Acinetobacter baumannii ATCC 49139 after 18 to 24 hrs by alamar blue assay; type: functional; settings: Acinetobacter baumannii, ATCC 49139; read-out: MIC; procedure, shortened: as §2
[6] = tested on: Stenotrophomonas maltophilia; test: Antimicrobial activity against Stenotrophomonas maltophilia ATCC 13637 after 18 to 24 hrs by alamar blue assay; type: functional; settings: Stenotrophomonas maltophilia, ATCC 13637; read-out: MIC; procedure, shortened: as §2
[7] = tested on: Serratia marcescens; test: Antimicrobial activity against Serratia marcescens ATCC 14756 after 18 to 24 hrs by alamar blue assay; type: functional; settings: Serratia marcescens, ATCC 14756; read-out: MIC; procedure, shortened: as §2
[8] = tested on: Mycolicibacterium smegmatis; test: Antimicrobial activity against Mycobacterium smegmatis BCRC 11565 after 18 to 24 hrs by alamar blue assay; type: functional; settings: Mycolicibacterium smegmatis, BCRC 11565; read-out: MIC; procedure, shortened: as §2
[9] = Inhibition of transglycosylase assessed as inhibition of NBD- labelled lipid II polymerization
Procedure, shortened: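 100 µM NBD-labelled lipid II incubated 30 min with full-length PBP (EC, SA or Mtb) and 10 ng/µl N-acetylmuramidase in 50 mM Tris-HCl pH 8.0, 10 mM MgCl2, 0.1% Triton X-100, 10% DMSO, 15% MeOH. Supernatant run on anion-exchange HPLC with 20 mM–0.5 M ammonium acetate gradient. Inhibition calculated from substrate peak-area percentage. IC50 determined. S. aureus strains share one SA enzyme.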

[10] = tested on: Staphylococcus aureus; test: Antimicrobial activity against methicillin-resistant Staphylococcus aureus isolate NTUH4722 after 18 to 24 hrs by alamar blue assay; type: functional; procedure, shortened: as §1
[11] = tested on: Staphylococcus aureus; test: Antimicrobial activity against methicillin-resistant Staphylococcus aureus ATCC 33592 after 18 to 24 hrs by alamar blue assay; type: functional; settings: Staphylococcus aureus, ATCC 33592; read-out: MIC; procedure, shortened: as §1
[12] = tested on: Staphylococcus aureus; test: Antimicrobial activity against Staphylococcus aureus ATCC 29213 after 18 to 24 hrs by alamar blue assay

| Structure (SMILES) | MIC [1] [µg/mL] | MIC [2] [µg/mL] | MIC [3] [µg/mL] | MIC [4] [µg/mL] | MIC [5] [µg/mL] | MIC [6] [µg/mL] | MIC [7] [µg/mL] | MIC [8] [µg/mL] | IC90 [9] [µM] | MIC [10] [µg/mL] | MIC [11] [µg/mL] | MIC [12] [µg/mL] |
| --- | --- | --- | --- | --- | --- | --- | --- | --- | --- | --- | --- | --- |
| Cc1ccc(C(=O)c2cc(Cl)cc(NC(=O)c3cc(Br)cc(Br)c3O)c2Cl)cc1 | > 4 | < 0.03 | 8 (≈ 14.3 µM) | 16 (≈ 28.7 µM) | 16 (≈ 28.7 µM) | 16 (≈ 28.7 µM) | 16 (≈ 28.7 µM) | 0.5 (≈ 0.896 µM) | 100 | > 4 | > 4 | > 4 |
| O=C(Nc1ccc(Oc2ccc3ccccc3c2Cl)c(Cl)c1)c1cc(Cl)cc(Br)c1O | ≤ 0.03 | < 0.03 | 8 (≈ 14.9 µM) | 16 (≈ 29.8 µM) | 16 (≈ 29.8 µM) | 16 (≈ 29.8 µM) | 16 (≈ 29.8 µM) | 0.5 (≈ 0.93 µM) | 100 | ≤ 0.03 | ≤ 2 | ≤ 2 |
| Cc1ccc(C(=O)c2cc(NC(=O)c3cc(I)cc(I)c3O)ccc2Cl)cc1 | ≤ 0.03 | < 0.03 | 8 (≈ 13 µM) | 16 (≈ 25.9 µM) | 16 (≈ 25.9 µM) | 16 (≈ 25.9 µM) | 16 (≈ 25.9 µM) | 0.5 (≈ 0.81 µM) | 100 | ≤ 0.03 | 4 (≈ 6.48 µM) | 4 (≈ 6.48 µM) |
| O=C(Nc1ccc(Oc2cc3ccccc3cc2Cl)c(Cl)c1)c1cc(Br)cc(Br)c1O | ≤ 0.03 | < 0.03 | 8 (≈ 13.7 µM) | 16 (≈ 27.5 µM) | 16 (≈ 27.5 µM) | 16 (≈ 27.5 µM) | 16 (≈ 27.5 µM) | 0.5 (≈ 0.859 µM) | 100 | ≤ 0.03 | 4 (≈ 6.87 µM) | 4 (≈ 6.87 µM) |
| O=C(Nc1ccc(Oc2ccc(Br)c3ccccc23)c(Cl)c1)c1cc(Br)cc(Br)c1O | ≤ 0.03 | < 0.03 | 8 (≈ 12.8 µM) | 16 (≈ 25.5 µM) | 16 (≈ 25.5 µM) | 16 (≈ 25.5 µM) | 16 (≈ 25.5 µM) | 0.5 (≈ 0.798 µM) | 100 | ≤ 0.03 | ≤ 2 | 4 (≈ 6.38 µM) |
| O=C(Nc1ccc(Sc2nc3ccccc3s2)c(Cl)c1)c1cc(Br)cc(Br)c1O | ≤ 0.03 | < 0.03 | 8 (≈ 14 µM) | 16 (≈ 28 µM) | 16 (≈ 28 µM) | 16 (≈ 28 µM) | 16 (≈ 28 µM) | 0.5 (≈ 0.876 µM) | 100 | ≤ 0.03 | ≤ 2 | 4 (≈ 7.01 µM) |
| O=C(Nc1nnc(-c2ccc(Cl)cc2)o1)c1cccc(Cl)c1 | 0.125 (≈ 0.374 µM) | 0.5 (≈ 1.5 µM) | > 256 | > 256 | > 256 | > 256 | > 256 | 0.5 (≈ 1.5 µM) |  | 0.125 (≈ 0.374 µM) | 0.25 (≈ 0.748 µM) | 0.5 (≈ 1.5 µM) |
| O=C(Nc1nnc(-c2ccc(F)cc2)o1)c1cccc(C(F)(F)F)c1 | 4 (≈ 11.4 µM) | 0.5 (≈ 1.42 µM) | > 256 | > 256 | > 256 | > 256 | > 256 | 0.5 (≈ 1.42 µM) |  | 1 (≈ 2.85 µM) | 0.5 (≈ 1.42 µM) | 0.5 (≈ 1.42 µM) |
| CCc1ccccc1NS(=O)(=O)c1ccc2c(c1)NC(=O)C(C)S2 (stereo not drawn) | 1 (≈ 2.76 µM) | < 0.03 | > 256 | > 256 | > 256 | > 256 | > 256 | > 64 |  | 32 (≈ 88.3 µM) | 1 (≈ 2.76 µM) | 0.5 (≈ 1.38 µM) |
| Cc1c(CC(=O)N[C@@H](C(=O)O)C(C)C)c(=O)oc2c(C)c3occ(-c4ccc(Cl)cc4)c3cc12 | 2.5 (≈ 5.19 µM) | > 64 | > 256 | > 256 | > 256 | > 256 | > 256 | 1 (≈ 2.07 µM) |  | 2.5 (≈ 5.19 µM) | 1.25 (≈ 2.59 µM) | 1.25 (≈ 2.59 µM) |
| CCC1Sc2ccc(S(=O)(=O)Nc3ccc(C)cc3C)cc2NC1=O (stereo not drawn) | > 64 | < 0.03 | > 256 | > 256 | > 256 | > 256 | > 256 | > 64 |  | 4 (≈ 10.6 µM) | 8 (≈ 21.2 µM) | 1 (≈ 2.66 µM) |
| Cc1ccccc1NS(=O)(=O)c1ccc2c(c1)NC(=O)C(C)S2 (stereo not drawn) | 1.2 (≈ 3.44 µM) | < 0.03 | > 256 | > 256 | > 256 | > 256 | > 256 | > 64 |  | 1.2 (≈ 3.44 µM) | 1.2 (≈ 3.44 µM) | 1.2 (≈ 3.44 µM) |
